Activity calls are given as the source filed them. No cut-off for these calls is given here.

Experiment [1] addresses T1, Sphingomyelin phosphodiesterase (Homo sapiens) (UniProt P17405).
T1 sequence (whole entry): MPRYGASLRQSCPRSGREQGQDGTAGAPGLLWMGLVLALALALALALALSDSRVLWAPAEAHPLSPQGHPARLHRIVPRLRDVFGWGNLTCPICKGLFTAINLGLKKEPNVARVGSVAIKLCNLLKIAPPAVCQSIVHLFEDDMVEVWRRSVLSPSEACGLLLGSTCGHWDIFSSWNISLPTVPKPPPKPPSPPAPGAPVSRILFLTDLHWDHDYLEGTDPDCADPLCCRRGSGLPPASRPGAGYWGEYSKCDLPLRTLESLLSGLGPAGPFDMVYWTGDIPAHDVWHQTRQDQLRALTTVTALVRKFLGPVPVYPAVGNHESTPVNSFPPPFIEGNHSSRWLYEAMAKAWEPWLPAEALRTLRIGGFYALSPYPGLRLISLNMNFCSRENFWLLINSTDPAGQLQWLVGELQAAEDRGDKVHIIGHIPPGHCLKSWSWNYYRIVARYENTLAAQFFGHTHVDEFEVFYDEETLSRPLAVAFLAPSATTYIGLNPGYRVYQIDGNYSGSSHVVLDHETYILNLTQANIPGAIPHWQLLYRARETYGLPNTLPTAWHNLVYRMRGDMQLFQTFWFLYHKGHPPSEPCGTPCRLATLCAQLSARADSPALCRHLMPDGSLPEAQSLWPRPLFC
As to the kind of experiment: Inhibition of mmLDL-stimulated acid sphingomyelinase in human PBMC lysates up to 2 uM preincubated for 30 mins followed by mmLDL stimulation measured after 4 hrs by YO-PRO-1/Hoechst 33342 staining based assay.

Experiment [2] relates to MONO-MAC-6. As to the kind of experiment: Upregulation of ICAM1 mRNA expression level in LPS-stimulated human MONO-MAC-6 cells at 5 uM preincubated for 30 mins followed by LPS stimulation measured after 6 hrs by oligonucleotide array hybridization assay (reference value: 2.90). In kind it is functional.
Experiment [3] has as its system MONO-MAC-6. As to the kind of experiment: Downregulation of CXCL2 mRNA expression level in LPS-stimulated human MONO-MAC-6 cells at 5 uM preincubated for 30 mins followed by LPS stimulation measured after 6 hrs by qRT-PCR method (reference value: 5.22). In kind it is functional. For orientation: Real-time PCR tracks product formation cycle by cycle.
Experiment [4] deals with MONO-MAC-6. As to the kind of experiment: Downregulation of PTX3 mRNA expression level in human MONO-MAC-6 cells at 5 uM incubated for 30 mins measured after 2 hrs by oligonucleotide array hybridization assay relative to control. The class given is functional. A digest of the protocol:
(§1)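 Total RNA was isolated, transcribed and labeled with DY-647 dye, then co-hybridized with DY-548-labeled cDNA from untreated cells on an inflammation oligonucleotide chip (780 gene probes). Differential expression >1.5 was taken as significant.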

For experiment [5], the system named is MONO-MAC-6. As to the kind of experiment: Downregulation of CCL4 mRNA expression level in human MONO-MAC-6 cells at 5 uM incubated for 30 mins measured after 2 hrs by oligonucleotide array hybridization assay relative to control. The class given is functional. In short, it runs like this: as §1
For experiment [6], the system named is MONO-MAC-6. As to the kind of experiment: Downregulation of IL-6 mRNA expression level in human MONO-MAC-6 cells at 5 uM incubated for 30 mins measured after 6 hrs by qRT-PCR method relative to control. In kind it is functional.
For experiment [7], the system named is MONO-MAC-6. As to the kind of experiment: Downregulation of TNFalpha mRNA expression level in human MONO-MAC-6 cells at 5 uM incubated for 30 mins measured after 4 hrs by qRT-PCR method relative to control. The class given is functional.
Experiment [8] concerns the target T2, Acid ceramidase (Homo sapiens) (UniProt Q13510).
T2 sequence (whole entry): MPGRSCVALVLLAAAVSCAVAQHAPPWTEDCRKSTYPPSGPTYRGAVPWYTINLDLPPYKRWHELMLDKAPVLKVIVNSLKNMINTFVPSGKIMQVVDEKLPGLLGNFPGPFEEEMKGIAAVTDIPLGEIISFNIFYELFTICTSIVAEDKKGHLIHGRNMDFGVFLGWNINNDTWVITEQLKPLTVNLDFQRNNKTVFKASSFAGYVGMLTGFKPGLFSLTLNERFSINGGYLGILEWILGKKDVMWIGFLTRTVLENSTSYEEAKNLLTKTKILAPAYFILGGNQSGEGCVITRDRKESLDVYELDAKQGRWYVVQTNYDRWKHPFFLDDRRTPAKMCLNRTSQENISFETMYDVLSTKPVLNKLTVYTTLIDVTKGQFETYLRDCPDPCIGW
As to the kind of experiment: Inhibition of mmLDL-stimulated acid ceramidase in human PBMC assessed as ratio of C16-ceramide/lipid phosphate level at 10 uM preincubated for 30 mins followed by mmLDL stimulation measured after 4 hrs by HPLC method (reference value: 0.49). In kind it is cell-based. In short, it runs like this:
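Human macrophages from primary culture were preincubated 30 min with 10 µM compound. They were then stimulated 4 h with mmLDL (54 µg/mL), TNFalpha (3 ng/mL) or exogenous C6-ceramide (10 µM), or left unstimulated. Individual ceramide species (C16 and C24:1) were quantified in the cell lipid extracts.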

Experiment [9] deals with MONO-MAC-6. As to the kind of experiment: Upregulation of ICAM1 mRNA expression level in LPS-stimulated human MONO-MAC-6 cells at 5 uM preincubated for 30 mins followed by LPS stimulation measured after 1 hr by oligonucleotide array hybridization assay (reference value: 1.17). The class given is functional.
The test system of experiment [10] is MONO-MAC-6. As to the kind of experiment: Upregulation of IFNA13 mRNA expression level in LPS-stimulated human MONO-MAC-6 cells preincubated for 30 mins followed by LPS stimulation measured after 1 hr by qRT-PCR analysis relative to control. In kind it is functional.
Experiment [11] concerns MONO-MAC-6. The experiment in a line: Upregulation of PTGS2 mRNA expression level in LPS-stimulated human MONO-MAC-6 cells at 5 uM preincubated for 30 mins followed by LPS stimulation measured after 2 hrs by oligonucleotide array hybridization assay (reference value: 1.97). In kind it is functional.
Experiment [12] has as its target T1, Sphingomyelin phosphodiesterase (Homo sapiens). As to the kind of experiment: Inhibition of mmLDL-stimulated acid sphingomyelinase in human PBMC lysates at 2 to 50 uM preincubated for 30 mins followed by mmLDL stimulation measured after 4 hrs by YO-PRO-1/Hoechst 33342 staining based assay.
Experiment [13] deals with MONO-MAC-6. As to the kind of experiment: Downregulation of TNFalpha mRNA expression level in LPS-stimulated human MONO-MAC-6 cells at 5 uM preincubated for 30 mins followed by LPS stimulation measured after 6 hrs by qRT-PCR method (reference value: 2.17). In kind it is functional.
For experiment [14], the target named is T1, Sphingomyelin phosphodiesterase (Homo sapiens). As to the kind of experiment: Inhibition of mmLDL-stimulated acid sphingomyelinase in human PBMC lysates up to 10 uM preincubated for 30 mins followed by mmLDL stimulation measured after 4 hrs by YO-PRO-1/Hoechst 33342 staining based assay.
Experiment [15] deals with MONO-MAC-6. As to the kind of experiment: Downregulation of IL-6 mRNA expression level in LPS-stimulated human MONO-MAC-6 cells at 5 uM preincubated for 30 mins followed by LPS stimulation measured after 6 hrs by qRT-PCR method (reference value: 5.09). The class given is functional.
In experiment [16] the test system is MONO-MAC-6. As to the kind of experiment: Downregulation of TNFalpha mRNA expression level in human MONO-MAC-6 cells at 5 uM incubated for 30 mins measured after 1 hr by qRT-PCR method relative to control. In kind it is functional.
The test system of experiment [17] is MONO-MAC-6. The experiment in a line: Upregulation of CXCL10 mRNA expression level in human MONO-MAC-6 cells at 5 uM incubated for 30 mins measured after 2 hrs by oligonucleotide array hybridization assay relative to control. The class given is functional.
In experiment [18] the test system is MONO-MAC-6. As to the kind of experiment: Upregulation of CXCL3 mRNA expression level in human MONO-MAC-6 cells at 5 uM incubated for 30 mins measured after 2 hrs by oligonucleotide array hybridization assay relative to control. The class given is functional.

Consider `COc1ccc(CCN(C)CCCn2c3ccccc3c3ccccc32)cc1`, for which the inhibition result in experiment [1] and in [14] was “inactive” in each case. In addition, the “fold change (FC)” value in the experiment with MONO-MAC-6 [2] was 1.15; with MONO-MAC-6 [3], 1.01; in the experiment with MONO-MAC-6 [4] it was 1.61; in the experiment with MONO-MAC-6 [5], 1.05; in the experiment on MONO-MAC-6 [6], 46.64; in the experiment on MONO-MAC-6 [7], 2.86. In addition, the “fold change (FC)” value in the experiment with MONO-MAC-6 [9] came to 1.11; with MONO-MAC-6 [10] it was 41.95; in the experiment with MONO-MAC-6 [11], 3.66; in the experiment on MONO-MAC-6 [13], 1.16; with MONO-MAC-6 [15], 1.1; with MONO-MAC-6 [16], 1.83. Moreover, the “fold change (FC)” value in the experiment on MONO-MAC-6 [17] is recorded as 1; in the experiment on MONO-MAC-6 [18], 1.25. Moreover, in experiment [8], the Ratio worked out at 0.24. Moreover, in experiment [12], the inhibition result is “Active”.
